The target in assay [1] is T1, Muscarinic acetylcholine receptor M1 (Homo sapiens) (UniProt P11229).
T1 sequence (whole entry): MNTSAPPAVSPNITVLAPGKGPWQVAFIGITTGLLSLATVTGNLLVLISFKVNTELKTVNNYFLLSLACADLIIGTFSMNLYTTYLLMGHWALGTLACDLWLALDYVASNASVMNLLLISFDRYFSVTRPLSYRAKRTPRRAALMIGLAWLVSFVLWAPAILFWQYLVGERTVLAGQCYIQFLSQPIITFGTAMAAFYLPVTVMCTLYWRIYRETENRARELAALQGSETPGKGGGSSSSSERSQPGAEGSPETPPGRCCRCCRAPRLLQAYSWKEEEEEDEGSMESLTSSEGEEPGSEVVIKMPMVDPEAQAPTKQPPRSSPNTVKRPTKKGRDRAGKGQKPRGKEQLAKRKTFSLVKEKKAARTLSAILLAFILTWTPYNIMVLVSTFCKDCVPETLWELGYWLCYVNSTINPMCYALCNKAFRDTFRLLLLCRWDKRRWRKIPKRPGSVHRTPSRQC
The experiment in a line: Displacement of [3H]NMS from human muscarinic M1 receptor expressed in CHO Flp-In cells after 1 hr by microbeta liquid scintillation counting-based radioligand binding assay. It counts as cell-based. The method, boiled down:
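Intact adherent Flp-In CHO cells expressing hM1 (10⁴ cells/well), incubated with 0.2 nM [3H]NMS, varying ACh and modulator in HEPES-buffered saline pH 7.4 for 1 h at 37 °C. Washed with ice-cold 0.9% NaCl, then scintillation counted. Fitted to an allosteric ternary complex model with [3H]NMS KA 0.2 nM. Mean ± SEM, ≥3 experiments in duplicate.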
A general note: In a radioligand displacement assay an active substance lowers the binding of a labelled ligand.

Assay [2] deals with T1, Muscarinic acetylcholine receptor M1 (Homo sapiens). The experiment in a line: Positive allosteric modulation of human muscarinic M1 receptor expressed in CHO Flp-In cells assessed as functional cooperativity with acetylcholine measured as IP1 accumulation after 1 hr by HTRF method. It counts as cell-based. The procedure, abridged:
(§1)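 Suspended Flp-In CHO cells stably expressing hM1, stimulated at 10⁶ cells/ml in HEPES buffer with 50 mM LiCl, pH 7.4, using increasing ACh with or without increasing modulator, 1 h at 37 °C, 5% CO2. IP1 read by HTRF (665/590 nm ratio). Curves fitted globally to the operational model of allosterism, with KB fixed from binding. Mean ± SEM, ≥3 experiments in duplicate.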

Assay [3] has the same target. Briefly: Allosteric agonist activity at human muscarinic M1 receptor expressed in CHO Flp-In cells assessed as intrinsic activity measured as IP1 accumulation after 1 hr by HTRF method. It counts as functional, cell-based. The procedure, abridged: as §1

As usually defined, the pKb is the negative decadic logarithm of the Kb, by convention in mol/L. A high value points to a small Kb. Consider `O=C(O)c1cccc(COc2ccccc2-c2ccn([C@H]3CCCC[C@@H]3O)c(=O)c2)c1` (racemic), for which, in assay [1], the Kb came out at 91 µM and the pKb worked out at 4.04. For the same molecule, in assay [2], the log(activity) was 1.08. For the same molecule, in assay [3], the Intrinsic activity stood at 0.2 and the log(IA) is -0.69.
In assay [1], `O=c1cc(-c2ccccc2OCc2ccc(-c3nccs3)cc2)ccn1[C@H]1CCCC[C@@H]1O` (racemic) displayed a Kb of 11 µM and a pKb of 4.96. Further, in assay [2], the log(activity) was found to be 0.8. In assay [3], the Intrinsic activity is 0.45 and the log(IA) was -0.35.
As to `COC(=O)c1cccc(COc2ccccc2-c2ccn([C@H]3CCCC[C@@H]3O)c(=O)c2)c1` (racemic), in assay [1], the Kb is 100 µM and the pKb came out at 3.99. The log(activity) in assay [2] amounted to 0.52. Besides, in assay [3], the Intrinsic activity stood at 0.15 and the log(IA) was -0.82.
`O=c1cc(-c2ccccc2OCc2cccc(F)c2)ccn1[C@H]1CCCC[C@@H]1O` (racemic): in assay [1], the Kb was 41 µM and the pKb is 4.38. Also, in assay [2], the log(activity) amounted to 0.85. In assay [3], the Intrinsic activity is 0.78 and the log(IA) was -0.11.
In assay [1], `O=c1cc(-c2ccccc2OCc2ccccc2)ccn1[C@H]1CCCC[C@@H]1O` (racemic) had a Kb of 28 µM and a pKb of 4.55. Further, the log(activity) in assay [2] worked out at 0.94. In assay [3], the Intrinsic activity worked out at 0.58 and the log(IA) is -0.24.
As for `O=c1cc(-c2ccccc2OCc2ccc(F)cc2)ccn1[C@H]1CCCC[C@@H]1O` (racemic), in assay [1], the Kb turned out to be 60 µM and the pKb was 4.22. In assay [2], the log(activity) came out at 1.15. Besides, in assay [3], the Intrinsic activity was found to be 1 and the log(IA) was found to be 0.
In assay [1], `O=c1cc(-c2ccccc2OCc2cccc(C(F)(F)F)c2)ccn1[C@H]1CCCC[C@@H]1O` (racemic) yielded a Kb of 30 µM and a pKb of 4.53. Besides, in assay [2], the log(activity) came to 0. Further, in assay [3], the Intrinsic activity amounted to 1.02 and the log(IA) came out at 0.01.
For the molecule `O=C(O)c1ccc(COc2ccccc2-c2ccn([C@H]3CCCC[C@@H]3O)c(=O)c2)cc1` (racemic), in assay [1], the pKb was found to be 3.88. Moreover, in assay [2], the log(activity) was 0.92. Further, in assay [3], the log(IA) was -1.24.
For the molecule `O=c1cc(-c2ccccc2OCc2ccc(-c3cnn(C4CCCC4)c3)cc2)ccn1[C@H]1CCCC[C@@H]1O` (racemic), in assay [1], the Kb worked out at 4 µM and the negative-log Kb (pKb) worked out at 5.45. Moreover, the log(activity) in assay [2] turned out to be 1.92. Moreover, in assay [3], the Intrinsic activity is 0.38 and the log(IA) is -0.42.
In assay [1], `O=c1cc(-c2ccccc2OCc2ccc(-c3cnn(C4CCCCC4)c3)cc2)ccn1[C@H]1CCCC[C@@H]1O` (racemic) registered a Kb of 2 µM and a pKb of 5.67. Besides, the log(activity) in assay [2] worked out at 0.63. Moreover, in assay [3], the Intrinsic activity stood at 0.51 and the log(IA) was -0.29.
In the same order, the values of `N#Cc1cccc(COc2ccccc2-c2ccn([C@H]3CCCC[C@@H]3O)c(=O)c2)c1` (racemic) are 87 µM, 4.06, 0.88, 0.25 and -0.59.
Consider `NC(=O)c1ccc(COc2ccccc2-c2ccn([C@H]3CCCC[C@@H]3O)c(=O)c2)cc1` (racemic), for which, in assay [1], the Kb amounted to 22 µM and the pKb was determined as 4.66. In assay [2], the log(activity) is 2.36. Moreover, in assay [3], the Intrinsic activity was 0.89 and the log(IA) stood at 0.05.
In assay [1], `COC(=O)c1ccc(COc2ccccc2-c2ccn([C@H]3CCCC[C@@H]3O)c(=O)c2)cc1` (racemic) had a Kb of 87 µM and a pKb of 4.06. Moreover, the log(activity) in assay [2] worked out at 0.96. For the same molecule, in assay [3], the Intrinsic activity came out at 0.54 and the log(IA) is -0.26.
In assay [1], `Cn1cc(-c2ccc(COc3ccccc3-c3ccn([C@H]4CCCC[C@@H]4O)c(=O)c3)cn2)cn1` (racemic) showed a Kb of 32 µM and a pKb of 4.5. For the same molecule, the log(activity) in assay [2] came to 2.15. In addition, the log(IA) in assay [3] was -3.
Consider `CCCCn1cc(-c2ccc(COc3ccccc3-c3ccn([C@H]4CCCC[C@@H]4O)c(=O)c3)cc2)cn1` (racemic), for which, in assay [1], the Kb turned out to be 14 µM and the pKb stood at 4.86. In addition, the log(activity) in assay [2] is 0.75. Further, in assay [3], the Intrinsic activity is 0.5 and the log(IA) was -0.3.
In assay [1], `O=c1cc(-c2ccccc2OCc2ccc(-c3ncco3)cc2)ccn1[C@H]1CCCC[C@@H]1O` (racemic) yielded a Kb of 28 µM and a pKb of 4.56. Moreover, in assay [2], the log(activity) was 1.61. In assay [3], the Intrinsic activity worked out at 0.57 and the log(IA) was -0.24.
The like results for `O=c1cc(-c2ccccc2OCc2ccc(-c3ccncc3)cc2)ccn1[C@H]1CCCC[C@@H]1O` (racemic) were, in that order, 11 µM, 4.95, 1.01, 0.43 and -0.37.
For `CCCn1cc(-c2ccc(COc3ccccc3-c3ccn([C@H]4CCCC[C@@H]4O)c(=O)c3)cc2)cn1` (racemic), in assay [1], the Kb was determined as 23 µM and the pKb amounted to 4.64. Moreover, the log(activity) in assay [2] came to 1.78. Besides, in assay [3], the Intrinsic activity is 0.3 and the log(IA) is -0.52.
On to `O=c1cc(-c2ccccc2OCc2ccc(-c3cn[nH]c3)cc2)ccn1[C@H]1CCCC[C@@H]1O` (racemic), for which, in assay [1], the Kb was determined as 28 µM and the pKb turned out to be 4.56. For the same molecule, in assay [2], the log(activity) stood at 0.68. In addition, in assay [3], the Intrinsic activity stood at 1.1 and the log(IA) was found to be 0.04.
For the molecule `Cn1cc(-c2ccc(CNc3ccccc3-c3ccn([C@H]4CCCC[C@@H]4O)c(=O)c3)cc2)cn1` (racemic), in assay [1], the Kb was 66 µM and the pKb was found to be 4.18. Moreover, the log(activity) in assay [2] came to 1.44. Also, in assay [3], the Intrinsic activity was determined as 0.44 and the log(IA) is -0.36.
In assay [1], `Cn1cc(-c2ccc(COc3c(F)ccc(F)c3-c3ccn([C@H]4CCCC[C@@H]4O)c(=O)c3)cc2)cn1` (racemic) gave a Kb of 42 µM and a pKb of 4.38. Also, in assay [2], the log(activity) is -0.41. Also, in assay [3], the Intrinsic activity was 1.34 and the log(IA) was 0.13.
In assay [1], `Cn1cc(-c2ccc(COc3ccccc3-c3ccn([C@H]4CCCC[C@@H]4O)c(=O)c3)c(F)c2)cn1` (racemic) showed a Kb of 31 µM and a negative logarithm of the Kb (pKb) of 4.51. Further, the log(activity) in assay [2] turned out to be 1.93. In assay [3], the Intrinsic activity stood at 0.43 and the log(IA) is -0.37.
In assay [1], `O=c1cc(-c2ccccc2OCc2ccc(-c3cncnc3)cc2)ccn1[C@H]1CCCC[C@@H]1O` (racemic) showed a Kb of 35 µM and a negative logarithm of the Kb (pKb) of 4.45. The log(activity) in assay [2] was 1.34. Also, in assay [3], the Intrinsic activity came out at 0.16 and the log(IA) is -0.8.
In assay [1], `COc1ccc(COc2ccccc2-c2ccn([C@H]3CCCC[C@@H]3O)c(=O)c2)cc1` (racemic) had a Kb of 52 µM and a pKb of 4.28. Further, the log(activity) in assay [2] came to 0.8. Further, in assay [3], the Intrinsic activity was found to be 0.08 and the log(IA) is -1.1.
